Active and inactive are the calls of the source.
Experiments:
CHO-MG = test: Induction of polyamine efflux in aminoguanidine pretreated CHO-MG cells assessed as reduction in cell viability measured after 72 hrs in presence of putrescine by MTS assay; format: ADME, cell-based, Cricetulus griseus; details: chinese hamster
[1] = biological target: Large neutral amino acids transporter small subunit 1 (Homo sapiens) (UniProt Q01650); test: Inhibition of LAT1-mediated amino acid transport in human L3.6PL cells assessed as reduction in intracellular leucine level by measuring leucine level per mg protein in cell lysate at 7 uM measured after 72 hrs by LCMS analysis (reference value: 232 +/- 10 pmol/mg); format: cell-based
Outline: (§1)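 L3.6pl cells (50,000 cells/mL, 10 mL, 1 mM aminoguanidine) were seeded in poly-lysine-treated 9 cm dishes and incubated overnight at 37°C. They were then dosed with compound at 2, 5 or 7 μM from PBS stocks (2, 5, 7 mM) and incubated 72 h. Runs were done in triplicate, with amino acid levels per mg protein.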

L3.6pl [2] = test: Effect on polyamine level in human L3.6PL cells assessed as putrescine level per mg protein in supernatant at 2 uM measured after 72 hrs in presence of amine oxidase suppressor aminoguanidine by LCMS analysis (reference value: 977 +/- 522 pmol/mg); format: functional
[3] = biological target: Large neutral amino acids transporter small subunit 1 (Homo sapiens) (UniProt Q01650); test: Induction of LAT1-mediated polyamine efflux in aminoguanidine pretreated human L3.6PL cells assessed as reduction in cell viability at 5 uM measured after 72 hrs in presence of spermidine by MTS assay; format: cell-based
Outline: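 L3.6pl cells pre-incubated 24 h with 250 μM aminoguanidine. Then given increasing compound plus putrescine, spermidine or spermine, each fixed at 1 or 5 μM, for 72 h at 37°C. Growth by MTS relative to untreated control.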

[4] = biological target: Large neutral amino acids transporter small subunit 1 (Homo sapiens) (UniProt Q01650); test: Induction of LAT1-mediated polyamine efflux in aminoguanidine pretreated human L3.6PL cells assessed as reduction in cell viability up to 15 uM by MTS assay; format: cell-based; details: TDE = time-dependent effect
CHO-K1 [5] = test: Cytotoxicity against CHOK1 cells assessed as reduction in cell viability after 48 hrs by MTS assay; format: cell-based; details: Cricetulus griseus, CHO-K1, 48 h
Outline: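 Cells in RPMI 1640 with 10% FBS, 1% penicillin/streptomycin, 37°C, 5% CO2, with aminoguanidine (1 mM for CHO K1 and CHO-MG, 250 μM for L3.6pl). Plated overnight at 1000 cells/well (CHO lines) or 500 cells/well (L3.6pl). Compound in PBS added, 48 h exposure. Growth read as MTS formazan absorbance at 490 nm. IC50 is the dose giving 50% relative growth versus untreated control. Run twice in triplicate.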

CHO-K1 [6] = test: Potentiation of 0.5 uM N-(anthracenylmethyl) homospermidine-induced toxicity in CHOK1 cells assessed as increase in Ant-44-induced reduction in cell growth measured after 48 hrs in presence of amine oxidase suppressor aminoguanidine by MTS assay; format: functional, cell-based; details: Cricetulus griseus
Outline: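 CHO K1 cells were pretreated 24 h with 1 mM aminoguanidine, then given fixed Ant-44 (0.5 μM) plus increasing compound (up to 5 μM) for 48 h at 37°C. MTS growth was read, with EC50 defined as the dose halving growth relative to Ant-44 alone. Runs were done twice in triplicate, with SD.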

L3.6pl [7] = test: Effect on polyamine level in human L3.6PL cells assessed as spermidine level per mg protein in supernatant at 2 uM measured after 72 hrs in presence of amine oxidase suppressor aminoguanidine by LCMS analysis (reference value: 339 pmol/mg); format: functional
L3.6pl [8] = test: Effect on polyamine level in human L3.6PL cells assessed as methionine level human L3.6PL cells assessed per mg protein in supernatant at 5 uM pretreated with aminoguanidine for 24 hrs followed by compound treatment after 72 hrs by LCMS analysis (reference value: 22834 +/- 1984 pmol/mg); format: functional
L3.6pl [9] = test: Effect on polyamine level in human L3.6PL cells assessed as leucine level per mg protein in supernatant at 2 uM measured after 72 hrs in presence of amine oxidase suppressor aminoguanidine by LCMS analysis (reference value: 18009 +/- 9061 pmol/mg); format: functional
[10] = biological target: Large neutral amino acids transporter small subunit 1 (Homo sapiens) (UniProt Q01650); test: Inhibition of LAT1-mediated amino acid transport in human L3.6PL cells assessed as reduction in intracellular methionine level by measuring methionine level per mg protein in cell lysate at 5 uM measured after 72 hrs by LCMS analysis (reference value: 167 +/- 67 pmol/mg); format: cell-based; outline: as §1
L3.6pl [11] = test: Effect on polyamine level in human L3.6PL cells assessed as decrease in intracellular spermine level at 2 to 7 uM measured after 72 hrs in presence of amine oxidase suppressor aminoguanidine by LCMS analysis; format: functional, cell-based; details: in the assay text read “by N-dansylation and HPLC analysis” for “by LCMS analysis”
Outline: (§2)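 L3.6pl cells, 50,000 cells/mL in 10 mL per Petri dish with 1 mM aminoguanidine, plated overnight. Dosed with compound at 2, 5 or 7 μM from PBS stocks, then 72 h at 37°C. Intracellular polyamines measured by N-dansylation and HPLC, in duplicate, as nmol/mg protein against a parallel untreated control.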

L3.6pl [12] = test: Effect on polyamine level in human L3.6PL cells assessed as change in putrescine level at 2 to 7 uM measured after 72 hrs in presence of amine oxidase suppressor aminoguanidine by LCMS analysis; format: functional, cell-based; details: in the assay text read “by N-dansylation and HPLC analysis” for “by LCMS analysis”; outline: as §2
CHO-K1 [13] = test: Potentiation of 0.5 uM N-(anthracenylmethyl) homospermidine-induced toxicity in CHOK1 cells assessed as increase in Ant-44-induced reduction in cell growth at 5 uM measured after 48 hrs in presence of amine oxidase suppressor aminoguanidine by microscopy analysis; format: functional, cell-based; details: Cricetulus griseus
Outline: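 CHO K1 cells treated 48 h at 37°C with Ant-44 (0.5 μM) plus 5 μM compound, after 1 mM aminoguanidine pretreatment, were examined by microscope for cell number and shape versus untreated control cells.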

L3.6pl [14] = test: Effect on polyamine level in human L3.6PL cells assessed as agmatine level per mg protein in supernatant at 2 uM measured after 72 hrs in presence of amine oxidase suppressor aminoguanidine by LCMS analysis (reference value: 101 pmol/mg); format: functional
L3.6pl [15] = test: Effect on polyamine level in human L3.6PL cells assessed as methionine level human L3.6PL cells assessed per mg protein in supernatant at 2 uM pretreated with aminoguanidine for 24 hrs followed by compound treatment after 72 hrs by LCMS analysis (reference value: 22834 +/- 1984 pmol/mg); format: functional
L3.6pl [16] = test: Effect on polyamine level in human L3.6PL cells assessed as phenylalanine level per mg protein in supernatant at 5 uM measured after 72 hrs in presence of amine oxidase suppressor aminoguanidine by LCMS analysis (reference value: 14299 +/- 7194 pmol/mg); format: functional
L3.6pl [17] = test: Effect on polyamine level in human L3.6PL cells assessed as decrease in intracellular spermine level at 1 uM measured after 72 hrs in presence of amine oxidase suppressor aminoguanidine and Ant-44 by LCMS analysis; format: functional, cell-based
Outline: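 L3.6pl cells dosed with Ant-44 fixed at 2 μM plus increasing compound for 72 h at 37°C. Intracellular polyamines and Ant-44 given as nmol/mg protein, in duplicate, with a parallel untreated control.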

L3.6pl [18] = test: Cytotoxicity against human L3.6PL cells assessed as reduction in cell viability at 1 uM measured after 72 hrs by MTS assay; format: cell-based
Outline: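 L3.6pl cells given compound at increasing concentrations, alone or with Ant-44 fixed at 2 μM, for 72 h at 37°C. % cell growth by MTS against an untreated control run in parallel, in triplicate.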

Large neutral amino acids transporter small subunit 1 (Homo sapiens), sequence (Q01650 whole entry): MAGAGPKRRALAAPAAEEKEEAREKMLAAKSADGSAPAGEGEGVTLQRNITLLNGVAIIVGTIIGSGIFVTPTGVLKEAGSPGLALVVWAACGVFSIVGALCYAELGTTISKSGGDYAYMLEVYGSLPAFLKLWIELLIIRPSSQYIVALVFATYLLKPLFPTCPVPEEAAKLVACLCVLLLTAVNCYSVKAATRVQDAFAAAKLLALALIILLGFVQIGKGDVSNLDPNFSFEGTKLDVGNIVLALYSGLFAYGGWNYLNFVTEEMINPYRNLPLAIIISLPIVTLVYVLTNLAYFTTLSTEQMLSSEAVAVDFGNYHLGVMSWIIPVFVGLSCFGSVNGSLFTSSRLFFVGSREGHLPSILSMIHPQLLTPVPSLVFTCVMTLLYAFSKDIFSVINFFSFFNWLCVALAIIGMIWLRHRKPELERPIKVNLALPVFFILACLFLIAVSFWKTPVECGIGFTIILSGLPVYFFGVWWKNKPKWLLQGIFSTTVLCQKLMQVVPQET

- Activity [1]: 77 pmol/mg
- Activity [10]: 41 pmol/mg
SMILES: CC(C)CCN1CCN([C@@H](CNCc2ccccc2)CC2CCCCC2)C[C@@H]1CC(C)C
- Activity (CHO-MG): Active
- Activity (L3.6pl [2]): 938 pmol/mg
- Activity [3]: Active
- Activity [4]: Tde
- IC50 (CHO-K1 [5]): 8 µM
- Activity (CHO-K1 [6]): Dose-dependent effect
- EC50 (CHO-K1 [6]; CHO-K1, 48 h): 0.06 µM
- Activity (L3.6pl [7]): 131 pmol/mg
- Activity (L3.6pl [8]): 64036 pmol/mg
- Activity (L3.6pl [9]): 15055 pmol/mg
- Activity (L3.6pl [11]): Active
- Activity (L3.6pl [12]): inactive
- Activity (CHO-K1 [13]): Active
- Activity (L3.6pl [14]): 297 pmol/mg
- Activity (L3.6pl [15]): 17686 pmol/mg
- Activity (L3.6pl [16]): 160462 pmol/mg
- Activity (L3.6pl [17]): Active
- Activity (L3.6pl [18]): Non-Toxic
